Source: ChEMBL document CHEMBL4024711, “Design, synthesis and biological evaluation of novel nitric oxide-donating protoberberine derivatives as antitumor agents” (Eur J Med Chem, 2017)
Calls of active or inactive are those of the source. The rule behind the calls is not given here.

What was measured:
HepG2 = experiment: Cytotoxicity against human HepG2 cells after 72 hrs by MTT assay; format: functional, cell-based; conditions: HepG2, 72 h
In short: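 MTT assay. Cells were plated and grown 24 h at 37 °C, 5% CO2, then exposed to compound in medium with 0.1% DMSO for 72 h. MTT (5 mg/mL in PBS) was added for 4 h and absorbance read at 490 nm. IC50 was taken from dose-response curves; at least three independent experiments.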

H22 = experiment: Antitumor activity against human H22 cells xenografted in ICR mouse assessed as tumor growth inhibition at 20 mg/kg, iv administered once daily for 21 days measured post last dose relative to control; conditions: 504 h, read-out: TGI
[1] = Induction of NO release assessed as nitrite formation in PBS at 100 uM up to 300 mins by Griess assay
In short: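 Compound at 100 μM was incubated at 37 °C in PBS, pH 7.4, containing 2% DMSO and 5.0 mM L-cysteine, in acellular or HepG2 cell lysates, and sampled over time. Samples were mixed with Griess reagent at 37 °C for 15 min and read at 540 nm. Nitrite was quantified against a sodium nitrite standard curve, in triplicate.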

SMILES | IC50 (HepG2) [µM] | inhibition in vivo at 20 mg/kg (H22) [%] | Activity [1]
COc1ccc2cc3[n+](cc2c1OCCCCCCCCCCO[N+](=O)[O-])CCc1cc2c(cc1-3)OCO2 | 4.34 |  | 
COc1ccc2cc3[n+](cc2c1OCCCCCO[N+](=O)[O-])CCc1cc2c(cc1-3)OCO2 | 12.4 |  | 
O=P1(N(CCCl)CCCl)NCCCO1 (stereo unspecified) [CYCLOPHOSPHAMIDE ANHYDROUS] |  | 67.1 | 
COc1ccc2cc3[n+](cc2c1OCCCCCCCCCCCCO[N+](=O)[O-])CCc1cc2c(cc1-3)OCO2 | 2.52 |  | Active
COc1ccc2cc3[n+](cc2c1OC(=O)CCCCCCCO[N+](=O)[O-])CCc1cc2c(cc1-3)OCO2 | > 100 |  | Active
COc1cc2c(cc1OC)-c1cc3ccc(OC)c(OCCCCCCCCCCO[N+](=O)[O-])c3c[n+]1CC2 | 5.59 |  | 
COc1ccc2cc3[n+](cc2c1OCCCCO[N+](=O)[O-])CCc1cc2c(cc1-3)OCO2 | 18.4 |  | Active
COc1cc2c(cc1OC)-c1c(Br)c3ccc(OC)c(OCCCCCCCCCCCCO[N+](=O)[O-])c3c[n+]1CC2 | 1.98 |  | 
COc1ccc2c(c1OCCCCCCCCO[N+](=O)[O-])CN1CCc3cc4c(cc3C1C2)OCO4 (stereo unspecified) | > 100 |  | 
COc1ccc2c(Br)c3[n+](cc2c1OCCCCCCCCO[N+](=O)[O-])CCc1cc2c(cc1-3)OCO2 | 4.14 |  | Active
COc1cc2c(cc1OC)-c1cc3ccc(OC)c(OCCCCCCCCO[N+](=O)[O-])c3c[n+]1CC2 | 3.91 |  | Active
